Reference: paper PMC7007182 (Molecular imaging and biology, 2020)
Residues, ends and D or L forms follow the SMILES beside them. *: point of attachment. NOTA(2S-Bn(4-NHCS)) = O=C(O)CN1CCN(CC(=O)O)C[C@H](Cc2ccc(NC(=S)*)cc2)N(CC(=O)O)CC1

How the values were obtained:
[1] = test system: GPC3-positive HepG2 cells; experiment: Cellular uptake in GPC3-positive HepG2 cells; type: cell-based; settings: 60 min incubation, peak value; n = 4/group, mean ± SD
In short: (§1)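 Uptake of the Al[18F]F-labelled peptide (radiochemical purity >97 % by HPLC) was measured as a time course in GPC3-positive HepG2 and GPC3-negative McA-RH7777 cells. Uptake is expressed as a percentage. n = 4 per group; mean ± SD.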

[2] = In vitro stability in mouse serum; type: in vitro ADME; settings: mouse serum at 37 °C, 2 h incubation, HPLC analysis
In short: (§2)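 Radiotracer prepared by Al[18F]F chelation: peptide, AlCl3, acetic acid and acetonitrile with [18F]fluoride, heated at 100 °C for 10 min. Product purified on a C18 cartridge, eluted with ethanol/10 mM HCl, diluted in saline and sterile-filtered. Incubated 2 h in PBS (room temperature) or mouse serum (37 °C). Percent intact tracer by reverse-phase HPLC.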

[3] = test system: GPC3-positive HepG2 cells; experiment: Cell efflux in GPC3-positive HepG2 cells; type: cell-based; settings: for cell-associated radioactivity at end of efflux study: end of 1 h efflux study; for cell-associated radioactivity at start of efflux study: start of 1 h efflux study
In short: (§3)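 Efflux of the Al[18F]F-chelated radiolabelled peptide was followed over time in GPC3-positive HepG2 and GPC3-negative McA-RH7777 hepatoma cells. Cell-associated radioactivity was tracked across the efflux period. n = 4 per group; mean ± SD.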

[4] = test system: GPC3-negative McA-RH7777 cells; experiment: Cellular uptake in GPC3-negative McA-RH7777 cells; type: cell-based; settings: 60 min incubation; n = 4/group, mean ± SD
In short: as §1

HepG2 cells = experiment: Internalization in HepG2 cells; type: cell-based; settings: HepG2 cells at 2 h
[5] = test system: GPC3-negative McA-RH7777 cells; experiment: Cell efflux in GPC3-negative McA-RH7777 cells; type: cell-based; settings: efflux study
In short: as §3

[6] = In vitro stability in PBS; type: physicochemical; settings: PBS at room temperature, 2 h incubation, HPLC analysis
In short: as §2

[7] = MicroPET/CT imaging, GPC3-positive HepG2 tumor model; type: in vivo, nude mice; settings: nude, mouse, iv, 5.55 MBq, total radioactivity
In short: (§4)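 Nude mice carried subcutaneous HepG2 or McA-RH7777 xenografts (n = 3 per group). Each received 5.55 MBq tracer i.v. under isoflurane. 10-min static microPET/CT scans at 30, 60 and 120 min; 3D-OSEM reconstruction, CT attenuation correction, decay-corrected. %ID/g from ROIs drawn over entire organs. Tumor/muscle, tumor/liver and tumor/kidney ratios calculated from PET data. Mean ± SD; ANOVA or t test.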

[8] = Ex vivo biodistribution, HepG2 tumor model; type: in vivo, mice; settings: mouse, total radioactivity
[9] = MicroPET/CT imaging, GPC3-negative McA-RH7777 tumor model; type: in vivo, nude mice; settings: nude, mouse, iv, 5.55 MBq, total radioactivity
In short: as §4

Row | SMILES | cell uptake in HepG2 cells [1] [%] | intact radiotracer in mouse serum [2] [%] | cell-associated radioactivity at end of efflux study [3] [%] | cell-associated radioactivity at start of efflux study [3] [%] | internalization (HepG2 cells) | intact radiotracer in PBS [6] [%] | tissue to tissue ratio at 1 h ([7]; HepG2 tumor / kidneys) | tissue to tissue ratio at 0.5 h ([7]; HepG2 tumor / liver) | tissue to tissue ratio at 1 h ([7]; HepG2 tumor / liver) | tissue to tissue ratio at 2 h ([7]; HepG2 tumor / liver) | tissue to tissue ratio at 0.5 h ([7]; HepG2 tumor / muscle) | tissue to tissue ratio at 1 h ([7]; HepG2 tumor / muscle) | tissue to tissue ratio at 2 h ([7]; HepG2 tumor / muscle) | tissue uptake at 0.5 h ([7]; HepG2 tumor) [%ID/g] | tissue uptake at 1 h ([7]; HepG2 tumor) [%ID/g] | tissue uptake at 2 h ([7]; HepG2 tumor) [%ID/g] | tissue uptake at 0.5 h ([7]; kidneys) [%ID/g] | tissue uptake at 1 h ([7]; kidneys) [%ID/g] | tissue uptake at 0.5 h ([7]; liver) [%ID/g] | tissue uptake at 1 h ([7]; liver) [%ID/g] | other results
1 | CC(C)C[C@H](NC(=O)[C@H](CCCNC(=N)N)NC(=O)[C@H](CC(N)=O)NC(=O)[C@H](CC(=O)O)NC(=O)[C@H](CCCNC(=N)N)NC(=O)CNC(=O)CNC(=O)CNC(=S)Nc1ccc(C[C@H]2CN(CC(=O)O)CCN(CC(=O)O)CCN2CC(=O)O)cc1)C(=O)N[C@@H](CC(N)=O)C(=O)N[C@H](C(=O)NCC(=O)NCC(=O)N[C@H](C(=O)N[C@@H](Cc1ccc(O)cc1)C(=O)N[C@@H](Cc1ccccc1)C(=O)N[C@@H](CC(C)C)C(=O)N[C@H](C(=O)N[C@H](C(=O)N[C@@H](CCCNC(=N)N)C(=O)N[C@@H](CCC(N)=O)C(=O)O)[C@@H](C)O)[C@@H](C)O)[C@@H](C)O)C(C)C [Al[^18F]F-GP2633] ({NOTA(2S-Bn(4-NHCS))}-GGGRDNRLNVGGTYFLTTRQ-OH; N-terminus and C-terminus assumed) [listing 1 of 2 here] | 1.15 ± 0.05 | > 98 | 0.27 | 1.13 | < 10 % of cell uptake | > 98 |  |  |  |  |  |  |  |  |  |  |  |  |  |  | cellular uptake in McA-RH7777 cells [4]: 0.30 ± 0.03%; time for radioactivity to wash out to the baseline [5]: ≤ 5 min
2 | CC(C)C[C@H](NC(=O)[C@H](CCCNC(=N)N)NC(=S)Nc1ccc(C[C@H]2CN(CC(=O)O)CCN(CC(=O)O)CCN2CC(=O)O)cc1)C(=O)N[C@@H](CC(N)=O)C(=O)N[C@H](C(=O)NCC(=O)NCC(=O)N[C@H](C(=O)N[C@@H](Cc1ccc(O)cc1)C(=O)N[C@@H](Cc1ccccc1)C(=O)N[C@@H](CC(C)C)C(=O)N[C@H](C(=O)N[C@H](C(=O)N[C@@H](CCCNC(=N)N)C(=O)N[C@@H](CCC(N)=O)C(=O)O)[C@@H](C)O)[C@@H](C)O)[C@@H](C)O)C(C)C [Al[^18F]F-GP2076] ({NOTA(2S-Bn(4-NHCS))}-RLNVGGTYFLTTRQ-OH; N-terminus and C-terminus assumed) [listing 1 of 2 here] | 1.08 ± 0.04 | > 95 | 0.21 | 1.04 | < 10 % of cell uptake | > 95 |  |  |  |  |  |  |  |  |  |  |  |  |  |  | 
3 | CC(C)C[C@H](NC(=O)[C@H](CCCNC(=N)N)NC(=S)Nc1ccc(C[C@H]2CN(CC(=O)O)CCN(CC(=O)O)CCN2CC(=O)O)cc1)C(=O)N[C@@H](CC(N)=O)C(=O)N[C@H](C(=O)NCC(=O)NCC(=O)N[C@H](C(=O)N[C@@H](Cc1ccc(O)cc1)C(=O)N[C@@H](Cc1ccccc1)C(=O)N[C@@H](CC(C)C)C(=O)N[C@H](C(=O)N[C@H](C(=O)N[C@@H](CCCNC(=N)N)C(=O)N[C@@H](CCC(N)=O)C(=O)O)[C@@H](C)O)[C@@H](C)O)[C@@H](C)O)C(C)C [Al[^18F]F-GP2076] ({NOTA(2S-Bn(4-NHCS))}-RLNVGGTYFLTTRQ-OH; N-terminus and C-terminus assumed) [listing 2 of 2 here] |  |  |  |  |  |  | 0.31 ± 0.04 | 0.43 ± 0.06 | 0.59 ± 0.14 | 0.46 ± 0.4 | 5.56 ± 1.36 | 5.13 ± 2.08 | 2.68 ± 0.29 | 2.2 ± 0.36 | 2.13 ± 0.55 | 0.73 ± 0.32 | 9.83 ± 3.69 | 7.03 ± 2.32 | 5.1 ± 0.53 | 3.7 ± 0.98 | tissue uptake at 1 h ([8]; HepG2 tumor): 1.13 ± 0.02 %ID/g; tissue uptake at 1 h ([8]; liver): 2.3 ± 0.56 %ID/g
4 | CC(C)C[C@H](NC(=O)[C@H](CCCNC(=N)N)NC(=O)[C@H](CC(N)=O)NC(=O)[C@H](CC(=O)O)NC(=O)[C@H](CCCNC(=N)N)NC(=O)CNC(=O)CNC(=O)CNC(=S)Nc1ccc(C[C@H]2CN(CC(=O)O)CCN(CC(=O)O)CCN2CC(=O)O)cc1)C(=O)N[C@@H](CC(N)=O)C(=O)N[C@H](C(=O)NCC(=O)NCC(=O)N[C@H](C(=O)N[C@@H](Cc1ccc(O)cc1)C(=O)N[C@@H](Cc1ccccc1)C(=O)N[C@@H](CC(C)C)C(=O)N[C@H](C(=O)N[C@H](C(=O)N[C@@H](CCCNC(=N)N)C(=O)N[C@@H](CCC(N)=O)C(=O)O)[C@@H](C)O)[C@@H](C)O)[C@@H](C)O)C(C)C [Al[^18F]F-GP2633] ({NOTA(2S-Bn(4-NHCS))}-GGGRDNRLNVGGTYFLTTRQ-OH; N-terminus and C-terminus assumed) [listing 2 of 2 here] |  |  |  |  |  |  | 0.09 ± 0.01 | 1.77 ± 0.2 | 2 ± 0.18 | 1.28 ± 0.25 | 9.11 ± 0.79 | 12.2 ± 0.62 | 6.2 ± 1.8 | 3.13 ± 0.31 | 3.37 ± 0.35 | 1.3 ± 0.17 | 39.4 ± 0.98 | 36.9 ± 2.05 | 1.8 ± 0.36 | 1.7 ± 0.26 | tissue uptake at 1 h ([8]; HepG2 tumor): 1.96 ± 0.29 %ID/g; tissue uptake at 1 h ([8]; liver): 0.97 ± 0.07 %ID/g; tissue to tissue ratio at 0.5 h ([9]; McA-RH7777 tumor / muscle): 3.87 ± 1.97; tissue to tissue ratio at 1 h ([9]; McA-RH7777 tumor / muscle): 6.2 ± 2.67; tissue uptake at 0.5 h ([9]; McA-RH7777 tumor): 1.75 ± 0.05 %ID/g; tissue uptake at 1 h ([9]; McA-RH7777 tumor): 1.64 ± 0.03 %ID/g; tissue uptake at 2 h ([9]; McA-RH7777 tumor): 0.66 ± 0.06 %ID/g
